# Calls of active or inactive are those of the source. The rule behind the calls is not given here.
# Tests used:
# [1] = tested on: HOP-62; assay: Cytotoxicity against human HOP62 cells after 48 hrs by SRB assay; assay type: functional; details: for GI50: HOP-62, 48 h
# Procedure, shortened: (§1)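 NCI-60 human cancer cell line screen. Five-concentration testing across 0.01 to 100 μM, done only for compounds selected from a one-concentration preliminary test. Read-out was GI50.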
# [2] = tested on: SF-539; assay: Cytotoxicity against human SF539 cells after 48 hrs by SRB assay; assay type: functional; details: for GI50: SF-539, 48 h; procedure, shortened: as §1
# [3] = tested on: UACC-62; assay: Cytotoxicity against human UACC62 cells after 48 hrs by SRB assay; assay type: functional; details: for GI50: UACC-62, 48 h; procedure, shortened: as §1
# [4] = tested on: MCF7; assay: Cytotoxicity against human MCF7 cells after 48 hrs by SRB assay; assay type: functional; details: for GI50: MCF7, 48 h; procedure, shortened: as §1
# [5] = tested on: CCRF-CEM; assay: Induction of DNA damage in human CCRF-CEM cells assessed as formation of gamma-H2AX foci at 100 to 1000 nM after 2 hrs by DAPI staining-based confocal microscopy; assay type: functional, cell-based
# Procedure, shortened: (§2)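 Freshly purified human PBMCs (from healthy donors) or CCRF-CEM leukemia cells were used at 2 mil/mL in RPMI 1640 with 10% FBS, penicillin and streptomycin. Cells were dosed at 100 nM and 1 μM for 2 h at 37 °C. They were then fixed in 2% paraformaldehyde, cytospun and blocked in 5% BSA. Staining used anti-γ-H2AX with an Alexa 488 secondary and DAPI, and foci were imaged by confocal microscopy.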
# [6] = tested on: PBMC; assay: Induction of DNA damage in human PBMC assessed as formation of gamma-H2AX foci at 100 to 1000 nM after 2 hrs by DAPI staining-based confocal microscopy; assay type: cell-based; details: 1 µM; procedure, shortened: as §2
# [7] = molecular target: T1, DNA topoisomerase 1 (Homo sapiens) (UniProt P11387); assay: Inhibition of recombinant Top1 (unknown origin) assessed as increase in [32P]-DNA breaks at 0.1 to 100 uM after 20 mins by PAGE analysis
# T1 sequence (whole entry): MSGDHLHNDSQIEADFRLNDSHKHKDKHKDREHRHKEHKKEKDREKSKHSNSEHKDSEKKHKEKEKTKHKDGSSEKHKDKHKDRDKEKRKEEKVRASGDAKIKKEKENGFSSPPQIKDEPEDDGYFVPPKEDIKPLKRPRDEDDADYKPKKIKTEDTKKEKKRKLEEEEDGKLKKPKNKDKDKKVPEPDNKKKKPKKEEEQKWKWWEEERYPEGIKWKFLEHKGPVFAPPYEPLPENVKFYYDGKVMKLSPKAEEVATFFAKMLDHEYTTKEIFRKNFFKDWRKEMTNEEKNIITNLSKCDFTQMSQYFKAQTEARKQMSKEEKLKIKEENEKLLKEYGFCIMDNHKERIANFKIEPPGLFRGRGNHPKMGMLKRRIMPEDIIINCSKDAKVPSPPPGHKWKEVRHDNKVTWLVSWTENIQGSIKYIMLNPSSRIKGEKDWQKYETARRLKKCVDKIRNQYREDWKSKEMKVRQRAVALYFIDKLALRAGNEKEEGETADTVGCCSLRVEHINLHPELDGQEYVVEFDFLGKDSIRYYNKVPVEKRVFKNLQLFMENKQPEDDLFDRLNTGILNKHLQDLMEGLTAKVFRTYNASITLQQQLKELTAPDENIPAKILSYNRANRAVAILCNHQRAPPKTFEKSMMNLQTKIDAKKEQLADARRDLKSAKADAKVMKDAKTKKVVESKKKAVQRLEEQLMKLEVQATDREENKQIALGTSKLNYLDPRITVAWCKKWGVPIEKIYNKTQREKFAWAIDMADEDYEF
# Procedure, shortened: (§3)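 The substrate was a 3′-32P 117-bp oligonucleotide holding Top1 cleavage sites, at about 2 nM, with recombinant Top1. Compounds were tested at 0.1, 1.0, 10 and 100 μM. Reactions were stopped with 0.5% SDS and run on 20% denaturing PAGE.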
# [8] = molecular target: Tyrosyl-DNA phosphodiesterase 1 (Homo sapiens, UniProt Q9NUW8); assay: Inhibition of recombinant Tdp1 (unknown origin) assessed as decrease in hydrolysis of phosphodiester linkage between tyrosine residue and the 3' end of 5'-[32P]-DNA after 15 mins by PAGE analysis
# Chain of Tyrosyl-DNA phosphodiesterase 1 (Q9NUW8 whole entry): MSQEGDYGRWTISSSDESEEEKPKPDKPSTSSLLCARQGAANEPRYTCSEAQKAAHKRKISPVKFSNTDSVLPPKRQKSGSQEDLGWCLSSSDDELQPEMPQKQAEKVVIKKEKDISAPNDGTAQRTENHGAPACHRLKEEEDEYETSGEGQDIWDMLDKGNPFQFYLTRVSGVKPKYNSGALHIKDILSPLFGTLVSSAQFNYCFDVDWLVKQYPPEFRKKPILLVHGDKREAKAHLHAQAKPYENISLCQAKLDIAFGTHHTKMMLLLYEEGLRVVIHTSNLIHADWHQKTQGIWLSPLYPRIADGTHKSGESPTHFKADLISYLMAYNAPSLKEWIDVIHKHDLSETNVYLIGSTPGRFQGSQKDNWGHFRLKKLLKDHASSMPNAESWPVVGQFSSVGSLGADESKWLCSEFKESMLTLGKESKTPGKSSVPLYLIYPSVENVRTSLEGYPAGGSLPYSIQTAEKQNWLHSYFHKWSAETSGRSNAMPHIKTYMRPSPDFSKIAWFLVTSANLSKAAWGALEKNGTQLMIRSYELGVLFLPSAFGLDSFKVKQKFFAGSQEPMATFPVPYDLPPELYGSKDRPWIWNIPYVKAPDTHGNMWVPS
# Procedure, shortened: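 The substrate was 5′-32P single-stranded oligo N14Y carrying a 3′-phosphotyrosine, at 1 nM, with 10 pM recombinant Tdp1. Products were run on 16% denaturing PAGE with phosphorimaging.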
# [9] = molecular target: T2, Tyrosyl-DNA phosphodiesterase 2 (Homo sapiens) (UniProt O95551); assay: (§4) Inhibition of recombinant human Tdp2 assessed as decrease in alpha 32P-cordycepin-3'-labeled DNA breaks after 15 mins by PAGE analysis
# T2 sequence (whole entry): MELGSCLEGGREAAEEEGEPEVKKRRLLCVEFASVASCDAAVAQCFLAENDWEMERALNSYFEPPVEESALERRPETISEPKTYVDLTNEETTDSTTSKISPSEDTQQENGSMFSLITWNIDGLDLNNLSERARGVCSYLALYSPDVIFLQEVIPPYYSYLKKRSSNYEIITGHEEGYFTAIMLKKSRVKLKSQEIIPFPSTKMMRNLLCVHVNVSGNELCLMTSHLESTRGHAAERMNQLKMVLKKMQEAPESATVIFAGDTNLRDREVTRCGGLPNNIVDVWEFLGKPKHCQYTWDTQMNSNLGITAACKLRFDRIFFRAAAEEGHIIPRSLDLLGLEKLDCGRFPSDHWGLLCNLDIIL
# Procedure, shortened: (§5)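 The substrate was the 18-mer single-stranded TY18 oligo, α32P-cordycepin-3′-labeled, at 1 nM, with 25 pM recombinant human Tdp2. Products were run on 16% denaturing PAGE.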
# [10] = molecular target: T3, Tyrosyl-DNA phosphodiesterase 2 (Homo sapiens, UniProt O95551); assay: as §4; procedure, shortened: as §5
# T3 sequence (O95551 whole entry): T2 sequence (whole entry)
# [11] = tested on: OVCAR-3; assay: Cytotoxicity against human OVCAR3 cells after 48 hrs by SRB assay; assay type: functional; details: for GI50: OVCAR-3, 48 h; procedure, shortened: as §1
# [12] = tested on: SN12C; assay: Cytotoxicity against human SN12C cells after 48 hrs by SRB assay; assay type: functional; procedure, shortened: as §1
# [13] = molecular target: T1, DNA topoisomerase 1 (Homo sapiens); assay: Poison activity at recombinant Top1 (unknown origin) assessed as inhibition of [32P]-DNA religation in drug-DNA-Top1 ternary complex at 0.1 to 10 uM after 20 mins by PAGE analysis; procedure, shortened: as §3
# [14] = molecular target: T1, DNA topoisomerase 1 (Homo sapiens); assay: Suppressor activity at recombinant Top1 (unknown origin) assessed as decrease in [32P]-DNA breaks at 100 uM after 20 mins by PAGE analysis; procedure, shortened: as §3
# [15] = molecular target: T1, DNA topoisomerase 1 (Homo sapiens); assay: Inhibition of recombinant Top1 (unknown origin) assessed as increase in [32P]-DNA breaks after 20 mins by PAGE analysis; procedure, shortened: as §3
# [16] = molecular target: T1, DNA topoisomerase 1 (Homo sapiens); assay: Inhibition of recombinant Top1 (unknown origin) assessed as increase in [32P]-DNA breaks at 1 uM after 20 mins by PAGE analysis; procedure, shortened: as §3
Compound,GI50 [1] [nM],GI50 [2] [nM],GI50 [3] [nM],GI50 [4] [nM],Activity [5],Activity [6],inhibition [7],IC50 [8] [nM],inhibition [8],inhibition [9],IC50 [10] [nM],GI50 [11] [nM],GI50 [12] [nM],inhibition [15],further results
CC[C@@]1(O)C(=O)OCc2c1cc1n(c2=O)Cc2cc3ccccc3nc2-1 [CAMPTOTHECIN],< 10,< 10,< 10,13,Active,Non-Toxic,–,–,–,–,–,–,–,–,–
COc1cnc2c(c1)C(=O)c1c-2n(CCCNC(C)C)c(=O)c2cc([N+](=O)[O-])ccc12,85,51,19,12,Active,Non-Toxic,Active,12000 to 37000,Dose-dependent effect,Dose-dependent effect,37000 to 111000,82,39,–,–
COc1cnc2c(c1)C(=O)c1c-2n(CCCNCCN2CCOCC2)c(=O)c2cc([N+](=O)[O-])ccc12,150,311,44,32,–,–,Active,12000 to 37000,Dose-dependent effect,Dose-dependent effect,37000 to 111000,315,80,–,–
COc1cnc2c(c1)C(=O)c1c-2n(CCCNC2=NCCS2)c(=O)c2cc([N+](=O)[O-])ccc12,14,36,< 10,< 10,Active,Non-Toxic,Active,1000 to 12000,Dose-dependent effect,Dose-dependent effect,12000 to 37000,137,< 10,–,Activity [13]: Active; Activity [14]: Active
CNCCCn1c2c(c3ccc([N+](=O)[O-])cc3c1=O)C(=O)c1cc(OC)cnc1-2,30,51,20,1060,–,–,–,1000 to 12000,Dose-dependent effect,Dose-dependent effect,37000 to 111000,174,46,Active,–
COc1cnc2c(c1)C(=O)c1c-2n(CCCBr)c(=O)c2cc([N+](=O)[O-])ccc12,58,279,82,46,–,–,–,12000 to 37000,Dose-dependent effect,Dose-dependent effect,37000 to 111000,248,269,Active,–
COc1cc2c3c(n(CCCNCCO)c(=O)c2cc1OC)-c1cc2c(cc1C3=O)OCO2 [LMP-744],–,40,–,–,–,–,–,12000 to 111000,–,–,1000 to 12000,–,–,–,inhibition [16]: Active
COc1cnc2c(c1)C(=O)c1c-2n(CCCN2CCC(N)CC2)c(=O)c2cc([N+](=O)[O-])ccc12,–,–,–,–,Active,Non-Toxic,–,1000 to 12000,Dose-dependent effect,Dose-dependent effect,1000 to 12000,–,–,Active,Activity [1]: inactive; Activity [2]: inactive; Activity [3]: inactive; Activity [11]: inactive; Activity [12]: inactive; Activity [4]: inactive
COc1cnc2c(c1)C(=O)c1c-2n(CCCN2CCCC2)c(=O)c2cc([N+](=O)[O-])ccc12,< 10,31,15,< 10,–,–,–,1000 to 12000,Dose-dependent effect,Dose-dependent effect,37000 to 111000,59,36,Active,–
CCNCCCn1c2c(c3ccc([N+](=O)[O-])cc3c1=O)C(=O)c1cc(OC)cnc1-2,107,70,27,19,Active,Non-Toxic,Active,1000 to 12000,Dose-dependent effect,Dose-dependent effect,37000 to 111000,62,53,–,–
COc1cnc2c(c1)C(=O)c1c-2n(CCCN2CCN(C)CC2)c(=O)c2cc([N+](=O)[O-])ccc12,81,191,183,16,–,–,–,12000 to 37000,Dose-dependent effect,Dose-dependent effect,12000 to 37000,171,214,Active,–
COc1cnc2c(c1)C(=O)c1c-2n(CCCN2CCN(CCO)CC2)c(=O)c2cc([N+](=O)[O-])ccc12,2760,1700,1220,142,–,–,–,> 111000,Dose-dependent effect,Dose-dependent effect,> 111000,1460,–,Active,–
COc1cnc2c(c1)C(=O)c1c-2n(CCCN2CCNCC2)c(=O)c2cc([N+](=O)[O-])ccc12,65,355,175,36,–,–,–,12000 to 37000,Dose-dependent effect,Dose-dependent effect,37000 to 111000,1190,230,Active,–
